Test results published in ChEMBL document CHEMBL4837261, “Optimization of TopoIV Potency, ADMET Properties, and hERG Inhibition of 5-Amino-1,3-dioxane-Linked Novel Bacterial Topoisomerase Inhibitors: Identification of a Lead with In Vivo Efficacy against MRSA” (J Med Chem, 2021).
Values after ≈ are worked out from the molar mass of the structure shown.

How the values were obtained:
[1] = system: Staphylococcus aureus; test: Antibacterial activity against Staphylococcus aureus harbouring GyrA D83N mutant by CLSI method; type: functional
[2] = target: DNA gyrase (Staphylococcus aureus, UniProt P0A0K8+P20831); test: Inhibition of Staphylococcus aureus Gyrase supercoiling activity assessed as reduction in supercoiling pBR322 DNA by measuring relaxation by bromophenol blue staining based TAE gel method; type: protein-complex assay
[3] = system: Staphylococcus aureus; test: Antibacterial activity against Staphylococcus aureus 3527 by CLSI method; type: functional
[4] = system: Staphylococcus aureus; test: Selectivity index, ratio of IC50 for inhibition of Staphylococcus aureus topoisomerase IV decatenation activity to IC50 for inhibition of Staphylococcus aureus DNA gyrase supercoiling activity
Procedure, shortened: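 Both IC50s were measured in gel-based assays with S. aureus enzymes: supercoiling inhibition for DNA gyrase and decatenation inhibition for TopoIV. The ratio is TopoIV IC50 divided by gyrase IC50.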

[5] = system: Staphylococcus aureus; test: Antibacterial activity against Staphylococcus aureus ATCC 29213 by CLSI method; type: functional
[6] = system: Staphylococcus aureus; test: Antibacterial activity against cystic fibrosis isolate Staphylococcus aureus by CLSI method; type: functional
[7] = target: Topoisomerase IV (Staphylococcus aureus, UniProt P0C1S7+P0C1U9); test: Inhibition of Staphylococcus aureus topoisomerase IV decatenation activity using kDNA as substrate by ethidium bromide/bromophenol blue staining based agarose gel electrophoresis analysis; type: protein-complex assay
[8] = system: Staphylococcus aureus; test: Antibacterial activity against methicillin-resistant Staphylococcus aureus USA300 by CLSI method; type: functional
[9] = target: DNA gyrase (Staphylococcus aureus, UniProt P0A0K8+P20831, D83N); test: Inhibition of Staphylococcus aureus DNA Gyrase D83N mutant assessed as reduction in supercoiling pBR322 DNA by measuring relaxation by bromophenol blue staining based TAE gel method
[10] = system: Staphylococcus aureus; test: Selectivity ratio of IC50 for inhibition of Staphylococcus aureus Gyrase D83N mutant to IC50 for inhibition of Staphylococcus aureus Gyrase
Procedure, shortened: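 Ratio of two IC50s: the IC50 from the D83N mutant gyrase supercoiling assay (commercial kit) divided by the IC50 from the gel-based wild-type S. aureus gyrase supercoiling assay.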

[11] = Growth inhibition of human K/VP.5 cells incubated for 48 hrs by NBTI cell counting analysis; type: functional; settings: K562, 48 h

Compound | MIC [1] | IC50 [2] | MIC [3] | Ratio IC50 [4] | MIC [5] | MIC [6] | IC50 [7] | MIC [8] | IC50 [9] | Ratio IC50 [10] | IC50 [11]
COc1ccc2ccc(F)c(C[C@H](O)[C@H]3OC[C@H](NCc4ccc(Cl)c(Cl)c4)CO3)c2n1 | 4 µg/mL (≈ 8.31 µM) | 43 nM | 0.25 µg/mL (≈ 0.519 µM) | 54 | 0.25 µg/mL (≈ 0.519 µM) | 0.25 µg/mL (≈ 0.519 µM) | 2300 nM | 0.5 µg/mL (≈ 1.04 µM) | – | – | –
COc1ccc2ncc(F)c(C[C@H](O)[C@H]3OC[C@H](NCc4cc5c(cn4)OCO5)CO3)c2n1 | > 8 µg/mL | 850 nM | 1 µg/mL (≈ 2.18 µM) | 22 | 0.5 µg/mL (≈ 1.09 µM) | 0.5 µg/mL (≈ 1.09 µM) | 18000 nM | 1 µg/mL (≈ 2.18 µM) | 73000 nM | 86 | –
COc1ccc2ncc(F)c(C[C@H](O)[C@H]3OC[C@H](NCc4ccc(C)cc4)CO3)c2n1 | 8 µg/mL (≈ 18.7 µM) | 160 nM | ≤ 0.25 µg/mL | – | 0.125 µg/mL (≈ 0.292 µM) | 0.25 µg/mL (≈ 0.585 µM) | 2700 nM | ≤ 0.25 µg/mL | 6500 nM | – | 46900 nM
COc1ccc2ncc(F)c(C[C@H](O)[C@H]3OC[C@H](NCc4cc5c(cn4)OCS5)CO3)c2n1 | 1 µg/mL (≈ 2.11 µM) | 99 nM | 0.125 µg/mL (≈ 0.263 µM) | – | 0.06 µg/mL (≈ 0.126 µM) | 0.25 µg/mL (≈ 0.527 µM) | 430 nM | 0.125 µg/mL (≈ 0.263 µM) | 5900 nM | – | 118000 nM
COc1ccc2ccc(F)c(C[C@H](O)[C@H]3OC[C@H](NCc4cc5c(nn4)OCCS5)CO3)c2n1 | 4 µg/mL (≈ 8.19 µM) | 120 nM | 0.5 µg/mL (≈ 1.02 µM) | 39 | 0.25 µg/mL (≈ 0.512 µM) | 0.25 µg/mL (≈ 0.512 µM) | 4600 nM | 0.5 µg/mL (≈ 1.02 µM) | 12000 nM | 99 | –
COc1ccc2ncc(F)c(C[C@H](O)[C@H]3OC[C@H](NCc4ccc(Cl)c(Cl)c4)CO3)c2c1 | 4 µg/mL (≈ 8.31 µM) | 56 nM | 0.25 µg/mL (≈ 0.519 µM) | 24 | 0.125 µg/mL (≈ 0.26 µM) | 0.5 µg/mL (≈ 1.04 µM) | 1300 nM | 0.25 µg/mL (≈ 0.519 µM) | – | – | –
COc1ccc2ncc(F)c(C(O)C[C@H]3OC[C@H](NCc4ccc5c(c4)OCCO5)CO3)c2n1 (mixture of isomers) | 8 µg/mL (≈ 17 µM) | 22 nM | ≤ 0.25 µg/mL | – | ≤ 0.25 µg/mL | 0.5 µg/mL (≈ 1.06 µM) | 3200 nM | 0.25 µg/mL (≈ 0.53 µM) | – | – | 39200 nM
COc1ccc2ccc(F)c(C[C@H](O)[C@H]3OC[C@H](NCc4ccc5c(n4)NC(=O)CO5)CO3)c2n1 | 2 µg/mL (≈ 4.13 µM) | 95 nM | 0.25 µg/mL (≈ 0.516 µM) | – | 0.25 µg/mL (≈ 0.516 µM) | 0.5 µg/mL (≈ 1.03 µM) | 990 nM | 0.25 µg/mL (≈ 0.516 µM) | 69000 nM | – | > 50000 nM
COc1ccc2ncc(F)c(C[C@H](O)[C@H]3OC[C@H](NCc4cnc5c(n4)OCCO5)CO3)c2n1 | 8 µg/mL (≈ 16.9 µM) | 360 nM | 1 µg/mL (≈ 2.11 µM) | 52 | 0.25 µg/mL (≈ 0.528 µM) | 0.125 µg/mL (≈ 0.264 µM) | 19000 nM | 1 µg/mL (≈ 2.11 µM) | 29000 nM | 80 | –
COc1ccc2ncc(F)c(C[C@H](O)[C@H]3OC[C@H](NCc4cc5c(nn4)OCCO5)CO3)c2c1 | 16 µg/mL (≈ 33.9 µM) | 840 nM | 2 µg/mL (≈ 4.23 µM) | 10 | 1 µg/mL (≈ 2.12 µM) | 0.5 µg/mL (≈ 1.06 µM) | 8500 nM | 2 µg/mL (≈ 4.23 µM) | 51000 nM | 60 | –
COc1ccc2ncc(F)c(C[C@H](O)[C@H]3OC[C@H](NCc4ccc(C)cc4)CO3)c2c1 | 8 µg/mL (≈ 18.8 µM) | 14 nM | 0.5 µg/mL (≈ 1.17 µM) | 294 | 0.25 µg/mL (≈ 0.586 µM) | 0.25 µg/mL (≈ 0.586 µM) | 4100 nM | 0.5 µg/mL (≈ 1.17 µM) | – | – | –
COc1ccc2ncc(F)c(C(O)C[C@H]3OC[C@H](NCc4ccc(Cl)c(Cl)c4)CO3)c2c1 (mixture of isomers) | 4 µg/mL (≈ 8.31 µM) | 160 nM | ≤ 0.25 µg/mL | – | ≤ 0.25 µg/mL | 0.5 µg/mL (≈ 1.04 µM) | 8100 nM | 0.5 µg/mL (≈ 1.04 µM) | – | – | 24500 nM
COc1ccc2ncc(F)c(C(O)C[C@H]3OC[C@H](NCc4ccc(Cl)c(Cl)c4)CO3)c2n1 (mixture of isomers) | 4 µg/mL (≈ 8.29 µM) | 220 nM | ≤ 0.25 µg/mL | 2.7 | 0.125 µg/mL (≈ 0.259 µM) | 0.25 µg/mL (≈ 0.518 µM) | 600 nM | 0.25 µg/mL (≈ 0.518 µM) | – | – | –
